Read-outs that look alike come from different tables or passages of the source.
How the values were obtained:
[1] = Plasma pharmacokinetics at steady-state, LC-MS/MS, noncompartmental analysis; type: in vivo, human; settings: for MR, metabolic ratio (AUCτ,ss of metabolite/AUCτ,ss of parent) / AUCτ,ss / Cmax,ss / CLss/F / Ctrough,ss: mean ± SD, N = 34
Summary of the method: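 Oral DPP-4 inhibitor 5 mg once daily, alone for 7 days or with sulfonylurea 4 mg. Plasma was sampled pre-dose and at 1, 2, 3, 4, 5, 6, 8 and 12 h at steady state, spun at 1900 g (4°C, 10 min) and frozen below −70°C. LC-MS/MS was linear over 0.1–60 μg/L. Noncompartmental analysis: Cmax,ss observed; AUCτ,ss and CLss by the linear-log trapezoidal method.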

[2] = cited from earlier work
[3] = tested on: serum glucose; experiment: Oral glucose tolerance test, serum glucose; type: in vivo, human; settings: OGTT 75 g glucose, steady-state, mean ± SD, N = 34
Summary of the method: (§1)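 Healthy Korean men aged 19–45 years (BMI 18–27 kg/m2) in a randomized, open-label, 3-period crossover study. Treatments were oral once daily: DPP-4 inhibitor 5 mg, sulfonylurea 4 mg, or both. After an overnight fast, subjects took 75 g glucose; serum glucose and insulin were sampled at 0, 0.25, 0.5, 1, 1.5, 2 and 3 h, at baseline (day −1) and at steady state. Peaks were read directly; areas used the linear trapezoidal method. Δ values subtracted baseline at each time point.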

[4] = tested on: serum insulin; experiment: Oral glucose tolerance test, serum insulin; type: in vivo, human; settings: OGTT 75 g glucose, steady-state; mean ± SD; N = 34
Summary of the method: as §1

[5] = Urinary excretion of evogliptin at steady-state; type: in vivo, human; settings: for CL renal: human, urine and plasma, oral
Summary of the method: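 At steady state of oral DPP-4 inhibitor 5 mg once daily, urine was collected over 0–24 h and frozen below −70°C. Parent drug was measured by LC-MS/MS (linear 5–50,000 μg/L). feτ,ss was the amount excreted unchanged divided by that day's dose. Renal clearance was the amount excreted divided by plasma AUCτ,ss.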

[6] = tested on: CYP enzymes; settings: ref unpublished in-house data; cited from earlier work
[7] = Safety and tolerability, adverse events; type: in vivo, human
Summary of the method: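 Adverse events, physical examinations, vital signs, 12-lead ECG and clinical laboratory tests were monitored throughout the crossover study in dosed healthy men. Investigators assessed whether each adverse event was related to treatment.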

[8] = EVO+GLI: evogliptin 5 mg and glimepiride 4 mg once daily
[9] = EVO+GLI: evogliptin 5 mg and glimepiride 4 mg once daily, plasma
[10] = EVO: evogliptin 5 mg once daily
[11] = EVO: evogliptin 5 mg once daily, plasma
[12] = GLI: glimepiride 4 mg once daily
[13] = GLI: glimepiride 4 mg once daily, plasma

Row | Structure (SMILES) | MR, metabolic ratio (AUCτ,ss of metabolite/AUCτ,ss of parent) [1, 8] | AUCτ,ss [1, 9] | Cmax,ss [1, 9] | MR, metabolic ratio (AUCτ,ss of metabolite/AUCτ,ss of parent) [1, 10] | AUCτ,ss [1, 11] | Cmax,ss [1, 11] | 2 h PBG, 2 hour postprandial blood glucose [3] | AUGC, area under the serum glucose-time curve [3] [mg·h/dL] | ΔAUGC, difference in the area under the serum glucose-time curve from baseline [3] | ΔGmax, difference in maximum serum glucose level from baseline [3] | AUEC, area under the serum insulin-time curve [4] | Emax, maximum serum insulin level [4] | ΔAUEC, difference in the area under the serum insulin-time curve from baseline [4] | ΔEmax, difference in maximum serum insulin level from baseline [4] | CLss/F [1, 8] | Ctrough,ss [1, 9] | half-life ([1]; human, plasma, oral) [h] | other results
1 | CC(C)(C)OC[C@@H]1C(=O)NCCN1C(=O)C[C@H](N)[C@@H](O)c1cc(F)c(F)cc1F [Evogliptin M7, 4(S)-hydroxyevogliptin] | 0.09 ± 0.02 (0.04–0.13) | 10.1 ± 2.8 (5.5–17) μg·h/L | 0.7 ± 0.2 (0.4–1.0) μg/L | 0.09 ± 0.02 (0.03–0.12) | 9.8 ± 2.4 (6.3–14.6) μg·h/L | 0.7 ± 0.2 (0.4–1.2) μg/L | – | – | – | – | – | – | – | – | – | – | – | –
2 | CC(C)(C)OC[C@@H]1C(=O)NCCN1C(=O)C[C@H](N)[C@H](O)c1cc(F)c(F)cc1F [Evogliptin M8, 4(R)-hydroxyevogliptin] | 0.1 ± 0.02 (0.05–0.13) | 10.4 ± 2.5 (6–17) μg·h/L | 0.6 ± 0.2 (0.3–1) μg/L | 0.09 ± 0.02 (0.04–0.13) | 10.3 ± 2.1 (6.8–14.7) μg·h/L | 0.6 ± 0.2 (0.4–1.1) μg/L | – | – | – | – | – | – | – | – | – | – | – | –
3 | CC(C)(C)OC[C@@H]1C(=O)NCCN1C(=O)C[C@H](N)Cc1cc(F)c(F)cc1F [Evogliptin, evogliptin] | – | – | – | – | – | – | 114.7 ± 17.3 (83–164) mg/dL | 334.9 | −35.8 ± 39.2 (−137.6–18.5) mg·h/dL | −53.2 ± 32 (−162– −12) mg/dL | 91.1 ± 48.6 (31.4–265) μIU·h/mL | 53.1 ± 25.2 (16.3–124.2) μIU/mL | −19.2 ± 46.6 (−179.9–36.1) μIU·h/mL | −20.4 ± 35.5 (−142.5–21.7) μIU/mL | 46.9 ± 8.3 (28.4–62.4) L/h | 3.1 ± 0.7 (2.2–5.1) μg/L | 23.6 ± 5.9 | Tmax, time to reach maximal plasma concentration ([2]; after oral administration): approximately 5 h; Gmax, maximum serum glucose level ([3]; healthy male subjects): 136.7 mg/dL; AUGC, area under the serum glucose-time curve ([3]; listed as EVO): 334.9 ± 31.7 (260–406.5) mg·h/dL; feτ,ss, fraction excreted unchanged in urine during the dosing interval ([5]; EVO: evogliptin 5 mg once daily, urine 0–24 h, mean ± SD, N = 34): 19.1 ± 7.2 (6.7–43.9) %; CL renal [5]: 148 mL/min; CL renal ([5]; 5 mg): 140 mL/min; Induction or inhibition of CYP enzymes [6]: did not induce or inhibit CYP enzymes; Diarrhea: number of subjects who reported adverse drug reactions (number of ADRs) ([7]; N = 35): 1 (1); CLss/F [1, 10]: 45.6 ± 7.5 (26.5–56.1) L/h; Ctrough,ss [1, 11]: 3.3 ± 0.7 (2.2–5.6) μg/L; Day on which steady-state was achieved ([1]; evogliptin 5 mg once daily): 4 days; Tmax ([1]; human, plasma, oral): 3.5 h; AUC ([1]; human, plasma, oral, 5 mg): 113 ± 21.6 ng·h/mL; Cmax ([1]; human, plasma, oral, 5 mg): 6.7 ± 1.4 ng/mL; half-life ([1]; human, plasma, oral, 5 mg): 28.4 ± 8.9 h
4 | CCC1=C(C)CN(C(=O)NCCc2ccc(S(=O)(=O)NC(=O)NC3CCC(CO)CC3)cc2)C1=O (stereo not drawn) [Glimepiride M1, hydroxyglimepiride] | 0.39 ± 0.1 (0.19–0.62) | 652.6 ± 197.7 (387–1331.4) μg·h/L | 84.2 ± 19 (55.8–137) μg/L | – | – | – | – | – | – | – | – | – | – | – | – | – | – | MR, metabolic ratio (AUCτ,ss of metabolite/AUCτ,ss of parent) [1, 12]: 0.4 ± 0.11 (0.2–0.63); AUCτ,ss [1, 13]: 611.9 ± 180.7 (309.4–1179.5) μg·h/L; Cmax,ss [1, 13]: 81.3 ± 20.6 (47.7–135.3) μg/L
5 | CCC1=C(C)CN(C(=O)NCCc2ccc(S(=O)(=O)NC(=O)N[C@H]3CC[C@H](C)CC3)cc2)C1=O [Glimepiride, glimepiride] | – | – | – | – | – | – | 94.7 ± 23.9 (44–140) mg/dL | 291.8 | −67.5 ± 60 (−179.6–69.4) mg·h/dL | −68.9 ± 25.1 (−129– −22) mg/dL | 141.7 ± 65.5 (40.7–318.2) μIU·h/mL | 86.4 ± 43.8 (29.7–248.4) μIU/mL | 17.9 ± 60.1 (−174.5–157.2) μIU·h/mL | 12.9 ± 45.2 (−109.2–122.1) μIU/mL | 2.5 ± 0.8 (1.2–4.5) L/h | 4.2 ± 6.3 (0–24.7) μg/L | 4.2 ± 2 | Tmax ([2]; after oral administration): ≤ 3 h; half-life [2]: 1.2 to 1.5 h; AUGC, area under the serum glucose-time curve ([3]; listed as GLI): 291.8 ± 48.5 (216.1–429.6) mg·h/dL; Number of AEs considered related to the investigational products ([7]; 35 subjects in safety assessment): five; Cold sweat: number of subjects who reported adverse drug reactions (number of ADRs) ([7]; N = 35): 1 (1); Dizziness: number of subjects who reported adverse drug reactions (number of ADRs) ([7]; N = 35): 1 (1); Hypoglycemia: number of subjects who reported adverse drug reactions (number of ADRs) ([7]; N = 35): 1 (1); Increased blood bilirubin: number of subjects who reported adverse drug reactions (number of ADRs) ([7]; N = 35): 1 (1); Nausea: number of subjects who reported adverse drug reactions (number of ADRs) ([7]; N = 35): 1 (1); CLss/F [1, 12]: 2.7 ± 1 (1.2–5.1) L/h; Ctrough,ss [1, 13]: 8.6 ± 10.9 (0–51.9) μg/L; AUC ([1]; human, plasma, oral, 4 mg): 1670 ± 624 ng·h/mL; Cmax ([1]; human, plasma, oral, 4 mg): 327 ± 98.5 ng/mL; half-life ([1]; human, plasma, oral, 4 mg): 4.7 ± 2.2 h
